Legend:
[1] = molecular target: T1, Metabotropic glutamate receptor 1 (Homo sapiens, UniProt Q13255); experiment: Positive allosteric modulatory activity at human mGlu1 receptor expressed in wild type T-Rex293 cells assessed as increase in glutamate-induced calcium mobilization pre-incubated for 2.5 mins before glutamate stimulation for 1 min; assay type: functional, cell-based
Procedure, shortened: (§1)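 Tetracycline-inducible human mGlu1 WT T-REx-293 cells were induced overnight with 50 ng/mL tetracycline in dialyzed-FBS medium. Cells were loaded with 1.15 μM Fluo-4 AM in HBSS/20 mM HEPES/2.5 mM probenecid for 45 min at 37 °C. Compounds (half-log series in DMSO) were added for 2.5 min, then an EC20 of glutamate for 1 min. Calcium flux was read on Flexstation; ECmax glutamate served as reference. n=3 in triplicate.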
Target sequence in this assay (Q13255 whole entry): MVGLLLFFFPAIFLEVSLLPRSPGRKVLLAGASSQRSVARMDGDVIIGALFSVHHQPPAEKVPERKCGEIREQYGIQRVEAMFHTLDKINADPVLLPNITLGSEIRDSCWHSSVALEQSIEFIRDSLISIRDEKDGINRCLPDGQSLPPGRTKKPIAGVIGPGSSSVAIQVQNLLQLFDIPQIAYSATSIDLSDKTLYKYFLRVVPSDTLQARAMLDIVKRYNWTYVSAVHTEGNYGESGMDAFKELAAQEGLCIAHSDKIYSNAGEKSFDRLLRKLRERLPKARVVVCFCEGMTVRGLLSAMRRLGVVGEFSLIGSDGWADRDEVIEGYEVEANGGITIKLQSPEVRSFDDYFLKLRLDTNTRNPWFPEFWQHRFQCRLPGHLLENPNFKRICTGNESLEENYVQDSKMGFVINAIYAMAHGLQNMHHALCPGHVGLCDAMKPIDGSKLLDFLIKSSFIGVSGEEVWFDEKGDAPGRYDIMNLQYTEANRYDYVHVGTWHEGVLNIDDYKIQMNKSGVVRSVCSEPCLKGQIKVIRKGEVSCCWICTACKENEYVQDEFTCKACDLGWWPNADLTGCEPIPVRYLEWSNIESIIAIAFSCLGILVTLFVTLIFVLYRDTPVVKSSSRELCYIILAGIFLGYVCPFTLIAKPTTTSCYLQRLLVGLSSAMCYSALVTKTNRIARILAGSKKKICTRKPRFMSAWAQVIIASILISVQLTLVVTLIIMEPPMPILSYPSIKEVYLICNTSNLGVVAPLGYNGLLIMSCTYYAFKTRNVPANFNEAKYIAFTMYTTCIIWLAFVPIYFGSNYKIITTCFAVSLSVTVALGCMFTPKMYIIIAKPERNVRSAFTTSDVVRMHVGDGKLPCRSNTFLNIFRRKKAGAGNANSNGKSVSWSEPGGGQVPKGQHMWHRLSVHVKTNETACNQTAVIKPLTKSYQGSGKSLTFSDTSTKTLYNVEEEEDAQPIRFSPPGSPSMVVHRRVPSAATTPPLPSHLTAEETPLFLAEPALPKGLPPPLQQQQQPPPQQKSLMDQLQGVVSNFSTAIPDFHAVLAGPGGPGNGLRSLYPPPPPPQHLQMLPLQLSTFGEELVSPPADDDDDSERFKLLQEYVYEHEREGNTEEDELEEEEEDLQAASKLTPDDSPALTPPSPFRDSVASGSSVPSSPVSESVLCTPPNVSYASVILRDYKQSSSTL

[2] = molecular target: T1, Metabotropic glutamate receptor 1; experiment: Positive allosteric modulatory activity at human mGlu1 receptor expressed in wild type T-Rex293 cells assessed as increase in glutamate-induced calcium mobilization pre-incubated for 2.5 mins before glutamate stimulation for 1 min relative to glutamate alone; assay type: functional, cell-based; procedure, shortened: as §1
Target sequence in this assay (Q13255 19-1194 limits assumed): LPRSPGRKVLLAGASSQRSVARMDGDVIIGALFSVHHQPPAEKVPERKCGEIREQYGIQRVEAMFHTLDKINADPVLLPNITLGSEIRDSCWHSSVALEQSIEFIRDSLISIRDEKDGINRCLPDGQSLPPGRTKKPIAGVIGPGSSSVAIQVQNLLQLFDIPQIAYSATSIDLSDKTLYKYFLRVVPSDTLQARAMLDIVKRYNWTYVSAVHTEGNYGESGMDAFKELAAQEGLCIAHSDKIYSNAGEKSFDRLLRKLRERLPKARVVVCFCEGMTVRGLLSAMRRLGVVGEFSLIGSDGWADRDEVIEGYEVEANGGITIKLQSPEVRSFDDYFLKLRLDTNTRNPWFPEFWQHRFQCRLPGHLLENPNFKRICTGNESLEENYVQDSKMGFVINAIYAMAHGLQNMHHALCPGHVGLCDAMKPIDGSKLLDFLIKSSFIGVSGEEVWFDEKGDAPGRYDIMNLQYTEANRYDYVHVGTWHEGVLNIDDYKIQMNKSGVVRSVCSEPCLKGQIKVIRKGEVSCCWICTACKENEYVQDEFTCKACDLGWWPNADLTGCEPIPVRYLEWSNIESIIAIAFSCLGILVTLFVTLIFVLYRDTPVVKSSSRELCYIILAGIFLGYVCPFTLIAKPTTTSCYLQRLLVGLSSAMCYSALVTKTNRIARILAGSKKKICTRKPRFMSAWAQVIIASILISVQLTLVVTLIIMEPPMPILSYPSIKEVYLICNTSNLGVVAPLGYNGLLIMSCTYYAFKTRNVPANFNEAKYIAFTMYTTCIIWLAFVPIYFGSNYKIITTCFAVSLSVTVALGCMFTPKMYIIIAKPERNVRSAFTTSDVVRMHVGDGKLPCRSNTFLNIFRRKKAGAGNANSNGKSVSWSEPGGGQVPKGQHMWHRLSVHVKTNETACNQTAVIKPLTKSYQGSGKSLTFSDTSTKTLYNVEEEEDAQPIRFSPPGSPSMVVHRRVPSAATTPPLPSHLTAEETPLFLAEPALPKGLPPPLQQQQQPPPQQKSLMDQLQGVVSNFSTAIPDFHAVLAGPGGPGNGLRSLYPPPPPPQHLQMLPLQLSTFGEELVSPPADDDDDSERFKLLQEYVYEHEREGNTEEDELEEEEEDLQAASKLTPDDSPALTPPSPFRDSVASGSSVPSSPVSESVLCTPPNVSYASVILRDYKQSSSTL

Liver microsome [3] = experiment: Stability in rat liver microsomes; assay type: ADME
Liver microsome [4] = experiment: Stability in human liver microsomes; assay type: ADME
Rattus norvegicus [5] = organism: Rattus norvegicus; experiment: Volume of distribution in rat; assay type: ADME, organism-based; conditions: in vivo
Rattus norvegicus [6] = organism: Rattus norvegicus; experiment: Half life in rat; assay type: ADME, organism-based; conditions: in vivo
[7] = Plasma protein binding in human; assay type: ADME, cell-free
[8] = Protein binding in rat brain; assay type: ADME, tissue-based; conditions: read-out: PB
[9] = Fraction unbound in human plasma; assay type: ADME, cell-free
Cytochrome P450 3A4 = Cytochrome P450 3A4 (Homo sapiens, UniProt P08684); experiment: Inhibition of […] (unknown origin); assay type: ADME
Cytochrome P450 1A2 = molecular target: T2, Cytochrome P450 1A2 (Homo sapiens, UniProt P05177); experiment: Inhibition of CYP1A2 (unknown origin); assay type: ADME
T2 sequence (P05177 whole entry): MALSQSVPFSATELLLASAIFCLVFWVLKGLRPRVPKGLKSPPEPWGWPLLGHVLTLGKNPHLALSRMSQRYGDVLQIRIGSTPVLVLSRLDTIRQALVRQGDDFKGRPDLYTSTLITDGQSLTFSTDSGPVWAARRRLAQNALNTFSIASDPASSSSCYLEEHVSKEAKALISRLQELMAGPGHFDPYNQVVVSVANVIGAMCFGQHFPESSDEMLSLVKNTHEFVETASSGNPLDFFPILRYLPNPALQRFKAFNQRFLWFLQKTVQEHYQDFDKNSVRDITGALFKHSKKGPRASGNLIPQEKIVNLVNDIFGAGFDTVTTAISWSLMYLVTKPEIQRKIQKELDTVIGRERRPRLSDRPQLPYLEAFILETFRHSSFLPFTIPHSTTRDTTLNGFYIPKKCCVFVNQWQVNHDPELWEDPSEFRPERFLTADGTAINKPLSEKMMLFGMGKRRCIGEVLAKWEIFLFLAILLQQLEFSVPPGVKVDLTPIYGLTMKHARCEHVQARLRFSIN

Cytochrome P450 2C9 = Cytochrome P450 2C9 (Homo sapiens, UniProt P11712); experiment: Inhibition of CYP2C9 (unknown origin); assay type: ADME
Cytochrome P450 2D6 = Cytochrome P450 2D6 (Homo sapiens, UniProt P10635); experiment: Inhibition of CYP2D6 (unknown origin); assay type: ADME
[10] = molecular target: Metabotropic glutamate receptor 4 (Homo sapiens, UniProt Q14833); experiment: Positive allosteric modulatory activity at human mGlu4 receptor expressed in wild type T-Rex293 cells assessed as increase in glutamate-induced calcium mobilization pre-incubated for 2.5 mins before glutamate stimulation for 1 min; assay type: functional, cell-based
[11] = Ratio of drug level in brain to plasma in rat; assay type: ADME
Plasma = experiment: Drug uptake in rat plasma; assay type: ADME
Brain = experiment: Drug uptake in rat brain; assay type: ADME, tissue-based; conditions: in vivo
[12] = Mean residence time in rat; assay type: ADME, organism-based; conditions: in vivo
[13] = Fraction unbound in rat plasma; assay type: ADME, cell-free

Sequence of Metabotropic glutamate receptor 4 (Q14833 whole entry): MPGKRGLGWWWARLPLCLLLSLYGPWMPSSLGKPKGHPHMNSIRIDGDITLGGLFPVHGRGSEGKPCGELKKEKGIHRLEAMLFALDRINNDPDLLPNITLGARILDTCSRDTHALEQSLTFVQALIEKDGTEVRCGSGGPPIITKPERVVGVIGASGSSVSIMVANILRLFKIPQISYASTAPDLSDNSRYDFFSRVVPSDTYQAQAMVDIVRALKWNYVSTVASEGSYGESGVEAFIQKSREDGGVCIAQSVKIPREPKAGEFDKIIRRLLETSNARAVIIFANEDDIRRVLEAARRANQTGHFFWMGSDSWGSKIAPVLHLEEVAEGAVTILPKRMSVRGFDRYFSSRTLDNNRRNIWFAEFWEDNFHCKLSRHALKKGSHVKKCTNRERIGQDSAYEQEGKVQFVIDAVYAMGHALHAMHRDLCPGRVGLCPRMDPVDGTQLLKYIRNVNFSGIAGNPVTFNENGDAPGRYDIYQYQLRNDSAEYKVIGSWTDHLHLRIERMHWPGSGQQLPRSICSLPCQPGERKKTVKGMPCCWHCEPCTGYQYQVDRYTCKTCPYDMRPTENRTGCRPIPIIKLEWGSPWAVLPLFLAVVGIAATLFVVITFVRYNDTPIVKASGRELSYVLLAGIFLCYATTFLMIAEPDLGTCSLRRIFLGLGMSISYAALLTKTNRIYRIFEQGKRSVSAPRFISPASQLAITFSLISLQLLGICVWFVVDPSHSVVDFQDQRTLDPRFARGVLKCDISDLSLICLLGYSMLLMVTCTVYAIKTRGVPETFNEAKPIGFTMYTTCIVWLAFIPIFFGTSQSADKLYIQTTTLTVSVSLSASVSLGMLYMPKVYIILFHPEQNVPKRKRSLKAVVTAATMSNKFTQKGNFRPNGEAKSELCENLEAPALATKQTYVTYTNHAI
Sequence of Cytochrome P450 2D6 (P10635 whole entry): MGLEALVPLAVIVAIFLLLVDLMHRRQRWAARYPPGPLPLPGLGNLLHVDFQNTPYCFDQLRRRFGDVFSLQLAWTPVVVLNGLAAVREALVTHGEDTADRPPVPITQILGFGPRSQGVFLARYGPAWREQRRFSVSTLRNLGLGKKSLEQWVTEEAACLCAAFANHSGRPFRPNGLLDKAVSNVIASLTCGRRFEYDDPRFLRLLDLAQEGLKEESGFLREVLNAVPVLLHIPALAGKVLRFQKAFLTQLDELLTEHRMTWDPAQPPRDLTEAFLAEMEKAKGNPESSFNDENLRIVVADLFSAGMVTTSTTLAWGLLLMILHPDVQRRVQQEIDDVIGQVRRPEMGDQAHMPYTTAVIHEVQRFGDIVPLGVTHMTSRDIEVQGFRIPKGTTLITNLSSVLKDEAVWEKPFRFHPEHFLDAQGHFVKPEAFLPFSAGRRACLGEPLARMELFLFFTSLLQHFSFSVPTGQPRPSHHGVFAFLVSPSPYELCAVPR
Sequence of Cytochrome P450 2C9 (P11712 whole entry): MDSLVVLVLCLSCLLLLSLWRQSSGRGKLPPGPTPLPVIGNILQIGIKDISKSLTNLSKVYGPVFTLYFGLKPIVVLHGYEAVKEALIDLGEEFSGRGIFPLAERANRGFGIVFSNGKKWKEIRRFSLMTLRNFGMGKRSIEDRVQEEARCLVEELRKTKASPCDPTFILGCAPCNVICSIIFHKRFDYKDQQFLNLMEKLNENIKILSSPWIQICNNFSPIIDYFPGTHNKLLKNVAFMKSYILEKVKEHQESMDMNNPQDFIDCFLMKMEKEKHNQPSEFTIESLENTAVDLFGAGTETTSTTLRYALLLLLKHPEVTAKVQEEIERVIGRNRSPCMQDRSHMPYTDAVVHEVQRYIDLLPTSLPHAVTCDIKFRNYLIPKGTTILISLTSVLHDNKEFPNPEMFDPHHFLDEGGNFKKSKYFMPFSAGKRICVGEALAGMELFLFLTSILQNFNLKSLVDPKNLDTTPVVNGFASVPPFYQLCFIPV
Sequence of Cytochrome P450 3A4 (P08684 whole entry): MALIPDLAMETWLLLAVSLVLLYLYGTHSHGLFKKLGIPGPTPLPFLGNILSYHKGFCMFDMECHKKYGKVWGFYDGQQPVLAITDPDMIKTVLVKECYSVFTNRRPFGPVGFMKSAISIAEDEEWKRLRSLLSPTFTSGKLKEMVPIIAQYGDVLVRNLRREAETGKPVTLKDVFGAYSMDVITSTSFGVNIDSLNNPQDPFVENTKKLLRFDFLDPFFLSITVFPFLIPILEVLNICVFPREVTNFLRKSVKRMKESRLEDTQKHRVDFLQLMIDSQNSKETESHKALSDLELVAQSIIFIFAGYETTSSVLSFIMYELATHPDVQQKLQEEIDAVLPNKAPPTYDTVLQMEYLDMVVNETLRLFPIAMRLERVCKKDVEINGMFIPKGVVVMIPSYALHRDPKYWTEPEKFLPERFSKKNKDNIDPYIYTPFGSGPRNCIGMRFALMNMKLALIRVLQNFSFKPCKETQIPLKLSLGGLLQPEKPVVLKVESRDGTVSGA

Row | Structure (SMILES) | EC50 ([1]; read-out: EC50) | %max [2] | other results
1 | Cc1ccoc1C(=O)Nc1ccc(N2C(=O)Cc3ccccc3CC2=O)c(Cl)c1 | 3500 nM | 95% | EC50 ([1]; read-out: pEC50 (converted)): 3630 nM
2 | Cc1ccoc1C(=O)Nc1ccc(N2CCOc3ncccc32)c(Cl)c1 | 2610 nM | 93% | 
3 | Cc1ccoc1C(=O)Nc1ccc(N2Cc3c(Cl)cccc3C2=O)c(Cl)c1 | 211 nM | 88% | Stability (Liver microsome [3]): Stable; Stability (Liver microsome [4]): Stable; Vd (Rattus norvegicus [5]): 3.36 L/kg; t1/2 (Rattus norvegicus [6]): 1.55 h; PPB [7]: > 99%; fraction unbound [8]: < 0.01; fraction unbound [9]: < 0.01; IC50 (Cytochrome P450 3A4): > 30000 nM; IC50 (Cytochrome P450 1A2): > 30000 nM; IC50 (Cytochrome P450 2C9): > 30000 nM; IC50 (Cytochrome P450 2D6): > 30000 nM; EC50 [10]: > 10000 nM; BPR [11]: 1.36; Cp/dose (Plasma): 193 nM; Druguptake/dose (Brain): 269 nM; MRT [12]: 5.03 h
4 | Cc1ccoc1C(=O)Nc1ccc(N2Cc3ccccc3C2=O)c(Cl)c1 | 3720 nM | 91% | Stability (Liver microsome [3]): Stable; Stability (Liver microsome [4]): Stable
5 | Cc1ccoc1C(=O)Nc1ccc(N2Cc3ccccc3C2=O)c(Cl)c1Cl | > 10000 nM |  | 
6 | Cc1ccoc1C(=O)Nc1ccc(N2C(=O)c3ccccc3C2(C)C)c(Cl)c1 | 6930 nM | 76% | EC50 ([1]; read-out: pEC50 (converted)): 7080 nM; fraction unbound [9]: < 0.01; fraction unbound [13]: < 0.01
7 | Cc1ccoc1C(=O)Nc1ccc(N2Cc3ccccc3C2=O)cc1F | > 10000 nM |  | 
8 | Cc1cccnc1C(=O)Nc1ccc(N2Cc3cccc(Cl)c3C2=O)c(Cl)c1 | > 10000 nM | 78% | 
9 | Cc1ccoc1C(=O)Nc1ccc(NC(=O)c2ccccc2)c(Cl)c1 | > 10000 nM |  | 
10 | Cc1ccoc1C(=O)Nc1ccc(N2Cc3cc(Cl)ccc3C2=O)c(Cl)c1 | > 10000 nM | 58% | fraction unbound [9]: < 0.01; fraction unbound [13]: < 0.01
11 | O=C(Nc1ccc(N2Cc3ccccc3C2=O)c(Cl)c1)c1ncccc1Cl | > 10000 nM |  | 
12 | Cc1ccoc1C(=O)Nc1ccc(N2C(=O)[C@@H]3CCCC[C@H]3C2=O)c(Cl)c1 (relative stereo) | > 10000 nM |  | 
13 | O=C(Nc1ccc(N2C(=O)c3cccc(Cl)c3C2=O)c(Cl)c1)c1ncccc1Cl |  |  | EC50 [10]: > 10000 nM
14 | Cc1ccoc1C(=O)Nc1ccc(N2Cc3cccnc3C2)c(Cl)c1 | 9550 nM | 78% | 
15 | Cc1scnc1C(=O)Nc1ccc(N2Cc3ccccc3C2=O)c(Cl)c1 | > 10000 nM | 33% | 
16 | COc1cccc2c1CN(c1ccc(NC(=O)c3occc3C)cc1Cl)C2=O | > 10000 nM |  | fraction unbound [9]: < 0.01; fraction unbound [13]: < 0.01
17 | Cc1ccoc1C(=O)Nc1ccc(N2Cc3c(C#N)cccc3C2=O)c(Cl)c1 | 2090 nM | 107% | EC50 ([1]; read-out: pEC50 (converted)): 2140 nM; fraction unbound [9]: < 0.01; fraction unbound [13]: < 0.01

The remaining compounds from weak to strong by EC50 ([1]; read-out: EC50), led by results:

Row | EC50 ([1]; read-out: EC50) | %max [2] | Structure (SMILES) | other results
18 | 1560 nM | 94% | Cc1ccoc1C(=O)Nc1ccc(N2Cc3ccccc3C2=O)cc1 | 
19 | 1360 nM | 97% | Cc1cccnc1C(=O)Nc1ccc(N2Cc3c(Cl)cccc3C2=O)c(Cl)c1 | EC50 ([1]; read-out: pEC50 (converted)): 1450 nM
20 | 1270 nM | 93% | O=C(Nc1ccc(N2Cc3c(Cl)cccc3C2=O)c(Cl)c1)c1ncccc1Cl | 
21 | 1260 nM | 86% | Cc1ccoc1C(=O)Nc1ccc(N2Cc3c(Cl)cccc3C2=O)cc1F | 
22 | 1130 nM | 105% | Cc1ccoc1C(=O)Nc1ccc(N2Cc3c(cccc3C(F)(F)F)C2=O)c(Cl)c1 | fraction unbound [9]: < 0.01; fraction unbound [13]: < 0.01
23 | 930 nM | 108% | Cc1ccoc1C(=O)Nc1ccc(NC(=O)c2ccccc2C(=O)O)c(Cl)c1 | 
24 | 878 nM | 82% | Cc1ccoc1C(=O)Nc1ccc(N2Cc3c(F)cccc3C2=O)c(Cl)c1 | EC50 ([1]; read-out: pEC50 (converted)): 891 nM; fraction unbound [9]: < 0.01; fraction unbound [13]: < 0.01
25 | 353 nM | 101% | Cc1ccoc1C(=O)Nc1ccc(N2Cc3cccc(Cl)c3C2=O)cc1 | 
26 | 245 nM | 99% | Cc1ccoc1C(=O)Nc1ccc(N2Cc3c(Cl)cccc3C2=O)cc1 | 

Reference: ChEMBL document CHEMBL3785002, “Lead optimization of the VU0486321 series of mGlu1 PAMs. Part 3. Engineering plasma stability by discovery and optimization of isoindolinone analogs” (Bioorg Med Chem Lett, 2016)
